Measurements taken from ChEMBL document CHEMBL4819098, “Novel 1,2,4-triazine-quinoline hybrids: The privileged scaffolds as potent multi-target inhibitors of LPS-induced inflammatory response via dual COX-2 and 15-LOX inhibition” (Eur J Med Chem, 2021).
pIC50: −log10 of the molar value. Each block holds one molecule with its values, some of them ahead of it.

Experiments:
[1] = target: T1, Prostaglandin G/H synthase 1 (Ovis aries, UniProt P05979); test: Inhibition of ovine COX-1 by colorimetric analysis
T1 sequence (P05979 whole entry): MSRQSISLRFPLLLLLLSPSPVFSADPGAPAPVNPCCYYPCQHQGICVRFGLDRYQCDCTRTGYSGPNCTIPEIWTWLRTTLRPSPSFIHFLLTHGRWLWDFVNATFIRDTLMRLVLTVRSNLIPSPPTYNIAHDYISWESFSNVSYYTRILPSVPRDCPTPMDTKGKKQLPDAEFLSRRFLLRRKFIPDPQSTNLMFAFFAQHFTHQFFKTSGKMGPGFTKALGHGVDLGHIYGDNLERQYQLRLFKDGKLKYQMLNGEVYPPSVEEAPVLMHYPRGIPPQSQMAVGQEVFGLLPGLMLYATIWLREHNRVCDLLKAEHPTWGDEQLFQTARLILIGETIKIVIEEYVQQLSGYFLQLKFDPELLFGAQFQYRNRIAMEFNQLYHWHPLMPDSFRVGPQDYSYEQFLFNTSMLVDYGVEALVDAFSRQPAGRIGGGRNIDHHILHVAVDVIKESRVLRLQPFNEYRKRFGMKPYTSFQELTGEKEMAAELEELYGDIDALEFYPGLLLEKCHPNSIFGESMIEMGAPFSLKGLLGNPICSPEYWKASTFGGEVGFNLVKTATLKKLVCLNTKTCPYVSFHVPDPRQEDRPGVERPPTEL

[2] = target: T1, Prostaglandin G/H synthase 1; test: Inhibition of ovine COX-1 by EIA
[3] = target: T2, Prostaglandin G/H synthase 2 (Ovis aries, UniProt P79208); test: Inhibition of ovine COX-2 by EIA
T2 sequence (P79208 whole entry): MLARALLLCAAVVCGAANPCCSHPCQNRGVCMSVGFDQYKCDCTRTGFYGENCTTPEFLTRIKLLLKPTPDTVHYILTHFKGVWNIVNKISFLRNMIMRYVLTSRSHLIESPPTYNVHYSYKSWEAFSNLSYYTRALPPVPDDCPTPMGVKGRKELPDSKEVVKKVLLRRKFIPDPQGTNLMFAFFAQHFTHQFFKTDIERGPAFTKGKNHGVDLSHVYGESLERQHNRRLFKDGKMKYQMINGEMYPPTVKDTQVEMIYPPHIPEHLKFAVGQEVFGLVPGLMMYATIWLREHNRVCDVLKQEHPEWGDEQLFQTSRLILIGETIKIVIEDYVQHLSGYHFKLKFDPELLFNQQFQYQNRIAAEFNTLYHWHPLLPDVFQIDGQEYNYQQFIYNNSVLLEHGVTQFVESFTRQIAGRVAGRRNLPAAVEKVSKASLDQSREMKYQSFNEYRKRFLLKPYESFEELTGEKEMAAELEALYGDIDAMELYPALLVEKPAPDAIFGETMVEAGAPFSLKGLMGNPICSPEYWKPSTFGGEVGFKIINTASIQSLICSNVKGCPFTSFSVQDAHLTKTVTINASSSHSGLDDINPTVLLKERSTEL

[4] = target: T1, Prostaglandin G/H synthase 1; test: Inhibition of ovine COX-1 using arachidonic acid as substrate preincubated with enzyme for 5 mins followed by substrate addition by colorimetric analysis
[5] = target: T3, Prostaglandin G/H synthase 2 (Homo sapiens, UniProt P35354); test: Inhibition of human recombinant COX-2 using arachidonic acid as substrate preincubated with enzyme for 5 mins followed by substrate addition by colorimetric analysis
T3 sequence (P35354 whole entry): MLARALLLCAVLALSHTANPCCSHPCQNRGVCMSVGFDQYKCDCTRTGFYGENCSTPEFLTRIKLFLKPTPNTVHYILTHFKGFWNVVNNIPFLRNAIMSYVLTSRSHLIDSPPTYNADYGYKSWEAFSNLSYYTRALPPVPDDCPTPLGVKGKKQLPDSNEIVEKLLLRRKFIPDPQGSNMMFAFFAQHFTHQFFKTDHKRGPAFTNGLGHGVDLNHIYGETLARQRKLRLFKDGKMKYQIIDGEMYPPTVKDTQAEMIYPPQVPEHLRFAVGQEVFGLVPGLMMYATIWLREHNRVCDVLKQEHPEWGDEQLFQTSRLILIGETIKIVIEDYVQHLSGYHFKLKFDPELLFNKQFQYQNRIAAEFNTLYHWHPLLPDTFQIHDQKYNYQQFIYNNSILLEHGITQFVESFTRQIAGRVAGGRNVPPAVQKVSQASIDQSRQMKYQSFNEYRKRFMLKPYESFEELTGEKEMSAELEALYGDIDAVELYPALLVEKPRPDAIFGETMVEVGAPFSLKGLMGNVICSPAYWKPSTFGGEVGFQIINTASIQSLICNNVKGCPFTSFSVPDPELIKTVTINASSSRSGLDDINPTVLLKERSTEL

[6] = Selectivity index, ratio of IC50 for ovine COX-1 to IC50 for human recombinant COX-2
How it was run: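 Enzyme kit assay with ovine COX-1 and human recombinant COX-2. IC50 determined from three replicates. Selectivity index taken as IC50(COX-1)/IC50(COX-2).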

[7] = Inhibition of soybean 15-LOX using arachidonic acid or linolenic acid as substrate in presence of hydrogen peroxide incubated for 5 mins by colorimetric analysis; design: species or system Glycine max
RAW264.7 [8] = test: (§1) Antioxidant activity in mouse RAW264.7 cells assessed as inhibition of LPS-induced intracellular ROS production preincubated for 2 hrs followed by LPS stimulation and measured after 20 hrs by DCFH-DA staining based fluorescence analysis; type: functional, cell-based
RAW264.7 [9] = test: Inhibition of LPS-induced TNFalpha production in mouse RAW264.7 cells preincubated for 2 hrs followed by LPS stimulation and measured after 20 hrs by ELISA; type: functional, cell-based
RAW264.7 [10] = test: Inhibition of LPS-induced IL-6 production in mouse RAW264.7 cells preincubated for 2 hrs followed by LPS stimulation and measured after 20 hrs by ELISA; type: functional, cell-based
RAW264.7 [11] = test: Inhibition of LPS-induced 15(S)-HETE production in mouse RAW264.7 cells preincubated for 2 hrs followed by LPS stimulation and measured after 20 hrs by ELISA; type: functional, cell-based
[12] = target: T4, Prostaglandin G/H synthase 2 (Homo sapiens) (UniProt P35354); test: Potency index, ratio of diclofenac sodium IC50 to test compound IC50 for human recombinant COX-2 using arachidonic acid as substrate preincubated with enzyme for 5 mins followed by substrate addition by colorimetric analysis
T4 sequence (whole entry): T3 sequence (P35354 whole entry)

RAW264.7 [13] = test: as §1, with “Potency index, ratio of celecoxib IC50 to test compound IC50 for antioxidant” for “Antioxidant”; type: functional; conditions: time 22 hrs
RAW264.7 [14] = test: Cytotoxicity against mouse RAW264.7 cells assessed as reduction in cell viability by MTS assay; type: cell-based
How it was run: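 RAW 264.7 macrophage viability at the tested concentrations measured by MTS assay.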

RAW264.7 [15] = test: Potency index, ratio of celecoxib IC50 to test compound IC50 for inhibition of LPS-induced IL-6 production in mouse RAW264.7 cells preincubated for 2 hrs followed by LPS stimulation and measured after 20 hrs by ELISA; type: functional; conditions: time 22 hrs
RAW264.7 [16] = test: Potency index, ratio of diclofenac sodium IC50 to test compound IC50 for inhibition of LPS-induced IL-6 production in mouse RAW264.7 cells preincubated for 2 hrs followed by LPS stimulation and measured after 20 hrs by ELISA; type: functional; conditions: time 22 hrs
RAW264.7 [17] = test: Potency index, ratio of celecoxib IC50 to test compound IC50 for inhibition of LPS-induced 15(S)-HETE production in mouse RAW264.7 cells preincubated for 2 hrs followed by LPS stimulation and measured after 20 hrs by ELISA; type: functional; conditions: time 22 hrs
[18] = target: T3, Prostaglandin G/H synthase 2; test: Inhibition of COX-2 (unknown origin) using arachidonic acid as substrate preincubated with enzyme for 1 min followed by substrate addition by fluorometric analysis
[19] = target: T1, Prostaglandin G/H synthase 1; test: Inhibition of ovine COX-1 using arachidonic acid as substrate preincubated with enzyme for 20 mins followed by incubation with substrate for 2 mins by ADPH based fluorometric analysis
[20] = target: T3, Prostaglandin G/H synthase 2; test: Inhibition of human recombinant COX-2 using arachidonic acid as substrate preincubated with enzyme for 20 mins followed by incubation with substrate for 2 mins by ADPH based fluorometric analysis
[21] = target: T1, Prostaglandin G/H synthase 1; test: Inhibition of ovine COX-1 using arachidonic acid as substrate preincubated with enzyme for 5 mins followed by incubation with substrate for 5 mins by colorimetric analysis
[22] = target: T2, Prostaglandin G/H synthase 2; test: Inhibition of ovine COX-2 using arachidonic acid as substrate preincubated with enzyme for 5 mins followed by incubation with substrate for 5 mins by colorimetric analysis
[23] = Inhibition of soybean 5-LOX; design: species or system Glycine max
[24] = target: COX-1 (Prostaglandin G/H synthase 1) (Homo sapiens, UniProt P23219); test: Inhibition of COX-1 in human whole blood assessed as reduction in thromboxane B2 production at 10 uM measured after 1 hr by EIA; type: tissue-based
Chain of COX-1 (Prostaglandin G/H synthase 1) (P23219 whole entry): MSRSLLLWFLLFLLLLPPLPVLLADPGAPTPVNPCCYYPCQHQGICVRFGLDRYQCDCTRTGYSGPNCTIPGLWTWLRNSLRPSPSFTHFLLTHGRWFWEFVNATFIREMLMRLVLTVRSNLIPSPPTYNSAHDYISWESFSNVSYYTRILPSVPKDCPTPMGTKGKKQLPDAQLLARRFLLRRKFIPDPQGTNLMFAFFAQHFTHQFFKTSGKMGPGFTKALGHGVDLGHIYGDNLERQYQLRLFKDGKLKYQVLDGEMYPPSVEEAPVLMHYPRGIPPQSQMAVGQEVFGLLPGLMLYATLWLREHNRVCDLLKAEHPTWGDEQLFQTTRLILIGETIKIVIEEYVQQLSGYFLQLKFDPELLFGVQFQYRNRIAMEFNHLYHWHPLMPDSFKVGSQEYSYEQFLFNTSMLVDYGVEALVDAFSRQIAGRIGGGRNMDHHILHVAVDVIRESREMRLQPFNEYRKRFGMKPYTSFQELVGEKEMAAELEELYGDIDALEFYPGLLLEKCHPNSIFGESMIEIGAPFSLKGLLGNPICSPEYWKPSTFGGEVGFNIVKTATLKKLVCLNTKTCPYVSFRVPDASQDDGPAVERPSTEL

[25] = target: T4, Prostaglandin G/H synthase 2 (Homo sapiens); test: Inhibition of COX-2 in human whole blood assessed as reduction in PGE2 production at 10 uM measured after 24 hrs by EIA; type: tissue-based
[26] = Inhibition of soybean 15-LOX using linolenic acid as substrate by spectrophotometric analysis; design: species or system Glycine max

- pIC50 [1]: 7.00
Structure (SMILES): COc1ccc(/C=C2\N=C(c3cccnc3)N(c3ccccc3)NC2=O)cc1

- pIC50 [2]: < 4.30
- pIC50 [3]: 6.59
Structure (SMILES): CCOC(=O)c1cnn(C(=O)c2cc(-c3ccc(Cl)cc3)nc3ccc(OC)cc23)c1N

- pIC50 [4]: 4.90
- pIC50 [5]: 7.33
- Ratio IC50 [6]: 266
- pIC50 [7]: 5.74
- pIC50 (RAW264.7 [8]): 5.99
- pIC50 (RAW264.7 [9]): 4.72
- pIC50 (RAW264.7 [10]): 5.11
- pIC50 (RAW264.7 [11]): 6.77
- Ratio IC50 [12]: 17.9
Structure (SMILES): O=c1c(Cc2ccccc2)n[nH]c(=S)n1/N=C/c1cc2cc(OCc3ccccc3)ccc2nc1O
- Ratio IC50 (RAW264.7 [13]): 11
- Activity (RAW264.7 [14]): Non-Toxic
- Ratio IC50 (RAW264.7 [15]): 1.5
- Ratio IC50 (RAW264.7 [16]): 1.7
- Ratio IC50 (RAW264.7 [17]): 43

- pIC50 [18]: 6.89
Structure (SMILES): COc1ccc2ccc(F)c(CC(=O)N/N=C/c3ccc(C(F)(F)F)cc3)c2n1

- pIC50 [19]: 6.32
- pIC50 [20]: 5.80
Structure (SMILES): COc1ccc(-c2cc(-c3nnc(SC/C(=N/O)c4ccccc4)n3-c3ccccc3)c3ccccc3n2)cc1

- pIC50 [21]: 4.94
- pIC50 [22]: 7.00
- pIC50 [23]: 5.73
Structure (SMILES): COc1ccc(-c2nn(-c3ccc(Cl)cc3)cc2/C=C/c2cc(C(=O)N3CCOCC3)c3cc(Cl)ccc3n2)cc1

- inhibition at 1 h, 10 µM [24]: 69%
- inhibition [25]: 72%
- pIC50 [26]: 3.91
Structure (SMILES): COc1ccc(C2=C(c3ccc(OC)cc3)NNC(N/N=C/c3ccc(F)cc3)=N2)cc1
